Experimental data published in publication PMC2099187 (The Journal of Cell Biology, 2007).
Where “and” joins values, the source holds several entries; their conditions need not be identical. Identical values can stand only once.

Legend:
A549 cells = assay: Resensitization of ATII-induced Ca2+ signaling; assay type: cell-based, human; conditions: ATII 1 μM 1 h, 1 h recovery; SM-19712 10 μM; endogenous AT1AR and ECE-1
Outline: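 A549 cells (native AT1AR, ECE-1) were loaded with Fura-2AM for [Ca2+]i at 37°C. They were preincubated with ATII 1 μM or vehicle (1 h, 37°C), washed, recovered 1 h, then rechallenged with ATII 1 μM. SM-19712 10 μM or DMSO was preincubated 20–60 min and kept throughout. Response was expressed as % of vehicle-treated cells.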

HEK-B2R-V2RCT cells = assay: B2R-V2RCT recycling and colocalization with β-arrestin2-GFP; assay type: cell-based, human; conditions: 2 h recovery, SM-19712 10 μM
Outline: (§1)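 HEK cells stably expressing HA-tagged B2R or B2R-V2RCT were transiently transfected with β-arrestin2-GFP. Surface receptors were labelled with anti-HA11 (1:100, 30 min, 37°C), then given BK 100 nM for 10 min and recovered in BK-free medium (B2R 1 h; B2R-V2RCT 2 h). SM-19712 10 μM or DMSO was preincubated 20–60 min and kept throughout. Cells were PFA-fixed for confocal imaging; plasma-membrane fraction of fluorescence and colocalization coefficient (0–1) were scored in >20 cells/experiment, n ≥ 3.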

HEK-CLR-RAMP1 cells [1] = assay: Endocytosis and degradation of internalized 125I-His8-CGRP; assay type: cell-based, human; conditions: 30 min after internalization; SM-19712 10 μM, bafilomycin A1 0.15 or 1 μM
[2] = biological target: T1, recombinant human (rh) ECE-1 (Homo sapiens, UniProt P42892); assay: Peptide degradation by rhECE-1; assay type: biochemical; conditions: inhibitor 100 μM
T1 sequence (P42892 1-770): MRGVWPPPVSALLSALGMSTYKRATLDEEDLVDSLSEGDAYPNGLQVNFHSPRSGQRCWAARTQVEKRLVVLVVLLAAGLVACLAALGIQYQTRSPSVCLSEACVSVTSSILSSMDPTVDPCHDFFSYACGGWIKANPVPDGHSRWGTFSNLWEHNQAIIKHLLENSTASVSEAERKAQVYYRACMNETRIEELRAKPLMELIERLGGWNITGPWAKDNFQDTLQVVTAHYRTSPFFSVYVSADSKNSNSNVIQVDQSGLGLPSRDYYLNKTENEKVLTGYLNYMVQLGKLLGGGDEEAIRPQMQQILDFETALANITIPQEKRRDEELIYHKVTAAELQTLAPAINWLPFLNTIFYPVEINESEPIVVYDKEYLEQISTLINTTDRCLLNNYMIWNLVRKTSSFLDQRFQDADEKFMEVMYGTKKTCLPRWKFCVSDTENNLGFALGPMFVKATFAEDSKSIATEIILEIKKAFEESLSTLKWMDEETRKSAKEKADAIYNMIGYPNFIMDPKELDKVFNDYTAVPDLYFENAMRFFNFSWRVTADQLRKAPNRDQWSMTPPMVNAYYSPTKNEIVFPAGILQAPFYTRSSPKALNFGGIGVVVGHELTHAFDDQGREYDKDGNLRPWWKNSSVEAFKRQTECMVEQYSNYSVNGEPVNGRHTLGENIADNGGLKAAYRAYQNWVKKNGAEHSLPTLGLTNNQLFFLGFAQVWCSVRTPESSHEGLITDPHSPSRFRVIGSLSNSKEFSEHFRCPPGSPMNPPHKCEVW
Outline: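 Where used, the ECE-1 inhibitor (100 μM) was preincubated with enzyme on ice for 30 min at matching pH before substrate was added. Products were resolved by reversed-phase HPLC and identified by MALDI TOF/TOF mass spectrometry.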

HEK-CLR-RAMP1 cells [3] = assay: CLR and RAMP1 endocytosis and recycling; assay type: cell-based, human
Outline: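 Surface CLR and RAMP1 on HEK-CLR-RAMP1 cells were antibody-labelled via HA11 and Myc epitopes (1:100, 30 min, 37°C). Cells then received CGRP 100 nM for 1 h, were washed, and recovered 0–6 h in CGRP-free medium. Cells were either treated with SM-19712 10 μM (20–60 min preincubation, kept throughout) or transfected 72 h earlier with ECE-1 vs non-targeting siRNA. Confocal scoring gave % total cellular fluorescence at plasma membrane at 6 h.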

HEK-AT1AR cells = assay: Resensitization of ATII-induced Ca2+ signaling; assay type: cell-based, human; conditions: SM-19712 10 μM, 20 min and 2 h recovery
Outline: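 HEK-AT1AR cells were exposed to ATII (100 nM) or vehicle for 1 h at 37°C, washed, and allowed to recover in agonist-free medium at 37°C. They were then rechallenged with ATII (100 nM) while [Ca2+]i was measured. The [Ca2+]i change is expressed as % of the vehicle-pretreated response. Inhibitor (10 μM) or DMSO was preincubated 20–60 min and kept in buffers throughout. Mean ± SE, n ≥ 3.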

HEK-B2R cells = assay: B2R recycling and colocalization with β-arrestin2-GFP; assay type: cell-based, human; conditions: SM-19712 10 μM
Outline: as §1

HEK-CLR-RAMP1 cells [4] = assay: CGRP-induced Ca2+ signaling, desensitization and resensitization; assay type: cell-based, human; conditions: SM-19712 10 μM
Outline: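 HEK-CLR-RAMP1 cells were loaded with Fura-2AM; [Ca2+]i read at 37°C. Single challenge used CGRP 30 nM. For desensitization/resensitization: CGRP 100 nM or vehicle (1 h, 37°C), wash, 0–6 h recovery, CGRP 30 nM rechallenge. Variants: SM-19712 10 μM (20–60 min preincubation, kept throughout); ECE-1 or non-targeting siRNA pools, 72 h; transient ECE-1a-d-GFP. Response given as % of vehicle-treated cells, n ≥ 3.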

HEK cells = assay: BK-induced Ca2+ signaling, desensitization and resensitization; assay type: cell-based, human; conditions: SM-19712 10 μM
Outline: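 HEK cells with native B2R were loaded with Fura-2AM and [Ca2+]i read at 37°C, on coverslips or in suspension. Cells were preincubated with BK 100 nM or vehicle (10 min, 37°C), washed, recovered 0–120 min, then rechallenged with BK 100 nM. SM-19712 10 μM, bafilomycin A1 0.15 or 1 μM, or DMSO was preincubated 20–60 min and kept in buffers throughout.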

Structure (SMILES): Cc1nn(-c2ccccc2)c(NC(=O)NS(=O)(=O)c2ccc(Cl)cc2)c1C#N.[Na] [SM-19712]
- Effect on resensitization of responses to ATII (A549 cells): did not affect resensitization
- Change of colocalization coefficient of B2R-V2RCT with β-arrestin2 (HEK-B2R-V2RCT cells): twofold increase
- Effect on localization of B2R-V2RCT during recovery (HEK-B2R-V2RCT cells; BK 100 nM 10 min): causing it retention in endosomes with β-arrestin2
- Reduction of recycling of B2R-V2RCT (HEK-B2R-V2RCT cells; BK 100 nM 10 min): ~50% and > 50%
- Effect on degradation of internalized 125I-His8-CGRP (HEK-CLR-RAMP1 cells [1]): prevented degradation
- Effect on rhECE-1 degradation of CGRP ([2]; preincubated with ECE-1 on ice 30 min, pH 5.5): abolished
- Effect on rhECE-1 degradation of BK ([2]; rhECE-1 83 nM, pH 5.5 and 7.4): prevented this degradation
- Inhibition of recycling of CLR (CLR at the plasma membrane) (HEK-CLR-RAMP1 cells [3]; 6 h recovery after CGRP 100 nM 1 h, SM-19712 10 μM, siRNA 72 h): > 50%
- Effect on localization of CLR/RAMP1 after recovery in CGRP-free medium (HEK-CLR-RAMP1 cells [3]; CGRP 100 nM 1 h, wash, 6 h recovery): caused their retention in endosomes even at 6 h
- Effect on resensitization of ATII-induced Ca2+ signaling (HEK-AT1AR cells): did not affect resensitization at either time
- Effect on colocalization coefficient of β-arrestin2 and B2R (HEK-B2R cells; 1 h recovery): did not affect colocalization with B2R
- Reduction of recycling of B2R (HEK-B2R cells; BK 100 nM 10 min, 1 h recovery): < 10%
- Effect on BK-induced trafficking of B2R and β-arrestin2 (HEK-B2R cells; BK 100 nM 10 min, 60 min recovery): did not affect this trafficking
- Effect on response to a single challenge with CGRP ([Ca2+]i) (HEK-CLR-RAMP1 cells [4]; CGRP 30 nM): did not affect magnitude or duration
- Effect on desensitization of CGRP-induced Ca2+ signaling (HEK-CLR-RAMP1 cells [4]): did not affect desensitization
- Effect on resensitization of CGRP-induced Ca2+ signaling (HEK-CLR-RAMP1 cells [4]; 0–6 h recovery): strongly inhibited resensitization at all times
- Effect on response to a single BK challenge ([Ca2+]i) (HEK cells; BK 100 nM, thiorphan 1 μM, phosphoramidon 1 μM): did not affect responses to a single BK challenge
- Effect on desensitization of BK-induced Ca2+ signaling (HEK cells; bafilomycin A1 0.15 or 1 μM): had no effect
- Effect on resensitization of BK-induced Ca2+ signaling (HEK cells; bafilomycin A1 0.15 or 1 μM, 0–120 min recovery): had no effect
